Laboratory results from ChEMBL document CHEMBL2434951, “Synthesis and antimicrobial activity of polyhalobenzonitrile quinazolin-4(3H)-one derivatives” (2013).
In brackets after ≈: the same amount, converted by molar mass. Activity calls are given as the source filed them. No cut-off for these calls is given here.

Key:
Type in all cases: functional
Candida albicans [1] = experiment: Antifungal activity against Candida albicans ATCC 10231 assessed as growth inhibition after 24 hrs by liquid dilution method; conditions: ATCC 10231, 24 h
How it was run: (§1)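 Liquid (tube) dilution. Compounds and positive controls in DMSO at 11 concentrations from 0.98 upward. Each tube held 1 mL compound solution plus bacterial or fungal inoculum and sterile water. Incubated 24 h, then checked for turbidity; MIC is the lowest concentration without growth. Chlorothalonil, norfloxacin and fluconazole as standards.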

Escherichia coli [2] = experiment: Antibacterial activity against Escherichia coli ATCC 8099 assessed as growth inhibition at 1000 ug/mL after 24 hrs by disk diffusion assay; conditions: ATCC 8099, 24 h, read-out: DIZ
How it was run: (§2)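 Disk diffusion on nutrient agar, inoculum spread evenly. Disks of 6 mm Whatman No. 1 paper, dry-heat sterilized at 121 °C for 1 h, soaked in test compound at 1000 (micro)g/mL. Norfloxacin and chlorothalonil disks as positive controls, DMSO disks as negative control. Plates incubated 24 h at 37 °C. Inhibition zone diameter measured in mm.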

Escherichia coli [3] = experiment: Antibacterial activity against Escherichia coli ATCC 8099 assessed as growth inhibition after 24 hrs by liquid dilution method; conditions: ATCC 8099, 24 h; how it was run: as §1
Pseudomonas aeruginosa [4] = experiment: Antibacterial activity against Pseudomonas aeruginosa ATCC 15442 assessed as growth inhibition at 1000 ug/mL after 24 hrs by disk diffusion assay; conditions: ATCC 15442, 24 h, read-out: DIZ; how it was run: as §2
Staphylococcus aureus [5] = experiment: Antibacterial activity against Staphylococcus aureus ATCC 6538 assessed as growth inhibition at 1000 ug/mL after 24 hrs by disk diffusion assay; conditions: ATCC 6538, 24 h, read-out: DIZ; how it was run: as §2
Staphylococcus aureus [6] = experiment: Bactericidal activity against Staphylococcus aureus ATCC 6538 after 18 to 24 hrs; conditions: read-out: MBC99.9
How it was run: (§3)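 After the liquid dilution MIC tubes, 0.1 mL from each tube spread on agar plates. Colonies counted after 18–24 h incubation at 35 °C. MBC taken as the lowest drug concentration killing 99.9% of the inoculum.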

Bacillus cereus [7] = experiment: Bactericidal activity against Bacillus cereus ATCC 14579 after 18 to 24 hrs; conditions: read-out: MBC99.9; how it was run: as §3
Pseudomonas aeruginosa [8] = experiment: Antibacterial activity against Pseudomonas aeruginosa ATCC 15442 assessed as growth inhibition after 24 hrs by liquid dilution method; conditions: ATCC 15442, 24 h; how it was run: as §1
Bacillus cereus [9] = experiment: Antibacterial activity against Bacillus cereus ATCC 14579 assessed as growth inhibition at 1000 ug/mL after 24 hrs by disk diffusion assay; conditions: ATCC 14579, 24 h, read-out: DIZ; how it was run: as §2
Candida albicans [10] = experiment: Fungicidal activity against Candida albicans ATCC 10231 after 18 to 24 hrs; conditions: read-out: MFC99.9; how it was run: as §3
Candida albicans [11] = experiment: Antifungal activity against Candida albicans ATCC 10231 assessed as growth inhibition at 1000 ug/mL after 24 hrs by disk diffusion assay; conditions: for zone of inhibition at 1000 µg/mL: ATCC 10231, 24 h, read-out: DIZ; how it was run: as §2
Staphylococcus aureus [12] = experiment: Antibacterial activity against Staphylococcus aureus ATCC 6538 assessed as growth inhibition after 24 hrs by liquid dilution method; conditions: ATCC 6538, 24 h; how it was run: as §1
Bacillus cereus [13] = experiment: Antibacterial activity against Bacillus cereus ATCC 14579 assessed as growth inhibition after 24 hrs by liquid dilution method; conditions: ATCC 14579, 24 h; how it was run: as §1

Compound	MIC (Candida albicans [1]) [µg/mL]	zone of inhibition at 1000 µg/mL (Escherichia coli [2]) [mm]	MIC (Escherichia coli [3]) [µg/mL]	zone of inhibition at 1000 µg/mL (Pseudomonas aeruginosa [4]) [mm]	zone of inhibition at 1000 µg/mL (Staphylococcus aureus [5]) [mm]	MBC (Staphylococcus aureus [6]) [µg/mL]	MBC (Bacillus cereus [7]) [µg/mL]	MIC (Pseudomonas aeruginosa [8]) [µg/mL]	zone of inhibition at 1000 µg/mL (Bacillus cereus [9]) [mm]	MFC (Candida albicans [10]) [µg/mL]	zone of inhibition at 1000 µg/mL (Candida albicans [11]) [mm]	MIC (Staphylococcus aureus [12]) [µg/mL]	MIC (Bacillus cereus [13]) [µg/mL]	diameter of the inhibition zone (DIZ) (Candida albicans [11])
N#Cc1c(Cl)c(Cl)c(Nc2ccc(Nc3ccc(F)cc3)c3c(=O)[nH]cnc23)c(C#N)c1Cl	1.7 (≈ 3.4 µM)	9	6.5 (≈ 13 µM)	11	11.5	6.5 (≈ 13 µM)	6.5 (≈ 13 µM)	1.7 (≈ 3.4 µM)	18	52.1 (≈ 104 µM)	10.5	0.8 (≈ 1.6 µM)	0.7 (≈ 1.4 µM)	
CCn1cc(C(=O)O)c(=O)c2cc(F)c(N3CCNCC3)cc21 [NORFLOXACIN]		20	0.5 (≈ 1.57 µM)	16.8	17	5.2 (≈ 16.3 µM)	6.5 (≈ 20.4 µM)	0.7 (≈ 2.19 µM)	18.6		21.8	1.2 (≈ 3.76 µM)	0.6 (≈ 1.88 µM)	
OC(Cn1cncn1)(Cn1cncn1)c1ccc(F)cc1F [FLUCONAZOLE]	2 (≈ 6.53 µM)									15.6 (≈ 50.9 µM)				
N#Cc1c(Cl)c(Cl)c(Nc2ccc(N3CCCCC3)c3c(=O)[nH]cnc23)c(C#N)c1Cl	2.6 (≈ 5.49 µM)	9	1 (≈ 2.11 µM)	8.7	9.7	4.6 (≈ 9.71 µM)	6.5 (≈ 13.7 µM)	1.3 (≈ 2.74 µM)	15	41.7 (≈ 88 µM)		0.7 (≈ 1.48 µM)	0.5 (≈ 1.06 µM)	inactive
N#Cc1c(Cl)c(Cl)c(Nc2ccc(Nc3cccc(Cl)c3)c3c(=O)[nH]cnc23)c(C#N)c1Cl	1.7 (≈ 3.29 µM)	9	7.8 (≈ 15.1 µM)	8.7	8.5	31.3 (≈ 60.6 µM)	41.7 (≈ 80.8 µM)	20.8 (≈ 40.3 µM)	9	31.3 (≈ 60.6 µM)	9	0.7 (≈ 1.36 µM)	0.5 (≈ 0.969 µM)	
CN(C)c1ccc(Nc2c(Cl)c(Cl)c(C#N)c(Cl)c2C#N)c2nc[nH]c(=O)c12	0.5 (≈ 1.15 µM)	19	1.3 (≈ 3 µM)	15	14.3	2.6 (≈ 6 µM)	3.3 (≈ 7.61 µM)	2 (≈ 4.61 µM)	18	7.8 (≈ 18 µM)	15.5	3.3 (≈ 7.61 µM)	0.8 (≈ 1.84 µM)	
Cc1cc(C)cc(Nc2ccc(Nc3c(Cl)c(Cl)c(C#N)c(Cl)c3C#N)c3nc[nH]c(=O)c23)c1	5.2 (≈ 10.2 µM)	11.5	7.8 (≈ 15.3 µM)	10	10	31.3 (≈ 61.4 µM)	31.3 (≈ 61.4 µM)	20.8 (≈ 40.8 µM)	10.3	52.1 (≈ 102 µM)	7	0.8 (≈ 1.57 µM)	0.7 (≈ 1.37 µM)	
N#Cc1c(Cl)c(Cl)c(Cl)c(C#N)c1Cl [CHLOROTHALONIL]	0.7 (≈ 2.63 µM)	18.5	0.5 (≈ 1.88 µM)	15.8	14	2 (≈ 7.52 µM)	1.7 (≈ 6.39 µM)	1.7 (≈ 6.39 µM)	15.5	7.8 (≈ 29.3 µM)	17	1.3 (≈ 4.89 µM)	0.7 (≈ 2.63 µM)	
Cc1ccc(Nc2ccc(Nc3c(Cl)c(Cl)c(C#N)c(Cl)c3C#N)c3nc[nH]c(=O)c23)cc1		10.5	104 (≈ 210 µM)	12	9.3			52.1 (≈ 105 µM)	11		9.5	10.4 (≈ 21 µM)	0.7 (≈ 1.41 µM)	
